Reference: ChEMBL document CHEMBL3593189, “Kadcoccinic Acids A-J, Triterpene Acids from Kadsura coccinea” (J Nat Prod, 2015)

system: not listed separately; experiment: Therapeutic index, ratio of CC50 for human C8166 cells to EC50 for HIV1; assay type: cell-based; conditions: read-out: Ratio CC50/EC50
Outline: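 Therapeutic index computed as CC50 (MTT cytotoxicity in C8166 cells) divided by EC50 (inhibition of HIV-1 cytopathic effect, syncytium formation in microtiter assay).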

Row | Compound | selectivity ratio
1 | C=C1[C@@H]([C@H](C)CC/C=C(/C)C(=O)O)CC[C@@]2(C)[C@@H]3CC[C@@H](C(C)(C)O)[C@](C)(CCC(=O)O)C3=C[C@@H]12 | 2.4
2 | CC1=C([C@H](C)CC/C=C(/C)C(=O)O)CC[C@@]2(C)[C@@H]3CC[C@H]4C(C)(C)C(=O)CC[C@]4(C)C3=C[C@@H]12 | 1.9
3 | C=C1[C@@H]([C@H](C)CC/C=C(/C)C(=O)O)CC[C@@]2(C)C3=C(C[C@@H]12)[C@@](C)(CC(=O)O)[C@H](C(C)(C)C(=O)O)CC3 | > 1.7
4 | CO[C@@]12CC[C@H]3C(C)(C)C(=O)CC[C@]3(C)C1=CC1=C(C=O)[C@@H]([C@H](C)CC/C=C(/C)C(=O)O)CC[C@]12C | > 1.7
5 | C=C1[C@@H]([C@H](C)CC/C=C(/C)C(=O)O)CC[C@@]2(C)[C@@H]3CC[C@@H](C(C)(C)O)[C@](C)(CCC(=O)OC)C3=C[C@@H]12 | 1.8
6 | C=C1[C@@H]([C@H](C)CC/C=C(/C)C(=O)O)CC[C@@]2(C)[C@@H]3CC[C@@H](C(C)(C)C(=O)O)[C@](C)(CC(=O)O)C3=C[C@@H]12 | > 2.9
7 | C=C(C)[C@@H]1CC[C@@H]2C(=C[C@@]3(OC)C(=C)[C@@H]([C@H](C)CC/C=C(/C)C(=O)O)CC[C@@]23C)[C@@]1(C)CCC(=O)O | 2.6
8 | C=C1[C@@H]([C@H](C)CC/C=C(/C)C(=O)O)CC[C@@]2(C)[C@@H]3CC[C@@H](C(=C)C)[C@](C)(CCC(=O)O)C3=C[C@@H]12 | 2.3
9 | Cc1cn([C@H]2C[C@H](N=[N+]=[N-])[C@@H](CO)O2)c(=O)[nH]c1=O [ZIDOVUDINE] | > 230000

system: MCF7; experiment: Cytotoxicity against human MCF7 cells after 48 hrs by MTT assay; assay type: functional, cell-based; conditions: MCF7, 48 h

Row | Compound | IC50 [µM]
10 | CC1=C([C@H](C)CC/C=C(/C)C(=O)O)CC[C@@]2(C)[C@@H]3CC[C@H]4C(C)(C)C(=O)CC[C@]4(C)C3=C[C@@H]12 | > 10
11 | C=C1[C@@H]([C@H](C)CC/C=C(/C)C(=O)O)CC[C@@]2(C)[C@@H]3CC[C@H]4C(C)(C)OC(=O)CC[C@]4(C)C3=C[C@@H]12 | > 10
12 | C=C1[C@@H]([C@H](C)CC/C=C(/C)C(=O)O)CC[C@@]2(C)[C@@H]3CC[C@@H](C(C)(C)O)[C@](C)(CCC(=O)OC)C3=C[C@@H]12 | > 10
13 | C=C1[C@@H]([C@H](C)CC/C=C(/C)C(=O)O)CC[C@@]2(C)[C@@H]3CC[C@@H](C(C)(C)C(=O)O)[C@](C)(CC(=O)O)C3=C[C@@H]12 | > 10
14 | C=C(C)[C@@H]1CC[C@@H]2C(=C[C@@]3(OC)C(=C)[C@@H]([C@H](C)CC/C=C(/C)C(=O)O)CC[C@@]23C)[C@@]1(C)CCC(=O)O | > 10
15 | C=C1[C@@H]([C@H](C)CC/C=C(/C)C(=O)O)CC[C@@]2(C)[C@@H]3CC[C@@H](C(=C)C)[C@](C)(CCC(=O)O)C3=C[C@@H]12 | > 10

system: SW480; experiment: Cytotoxicity against human SW480 cells after 48 hrs by MTT assay; assay type: functional, cell-based; conditions: SW480, 48 h

Row | Compound | IC50 [µM]
16 | CC1=C([C@H](C)CC/C=C(/C)C(=O)O)CC[C@@]2(C)[C@@H]3CC[C@H]4C(C)(C)C(=O)CC[C@]4(C)C3=C[C@@H]12 | > 10
17 | C=C1[C@@H]([C@H](C)CC/C=C(/C)C(=O)O)CC[C@@]2(C)[C@@H]3CC[C@H]4C(C)(C)OC(=O)CC[C@]4(C)C3=C[C@@H]12 | > 10
18 | C=C1[C@@H]([C@H](C)CC/C=C(/C)C(=O)O)CC[C@@]2(C)[C@@H]3CC[C@@H](C(C)(C)O)[C@](C)(CCC(=O)OC)C3=C[C@@H]12 | > 10
19 | C=C1[C@@H]([C@H](C)CC/C=C(/C)C(=O)O)CC[C@@]2(C)[C@@H]3CC[C@@H](C(C)(C)C(=O)O)[C@](C)(CC(=O)O)C3=C[C@@H]12 | > 10
20 | C=C(C)[C@@H]1CC[C@@H]2C(=C[C@@]3(OC)C(=C)[C@@H]([C@H](C)CC/C=C(/C)C(=O)O)CC[C@@]23C)[C@@]1(C)CCC(=O)O | > 10
21 | C=C1[C@@H]([C@H](C)CC/C=C(/C)C(=O)O)CC[C@@]2(C)[C@@H]3CC[C@@H](C(=C)C)[C@](C)(CCC(=O)O)C3=C[C@@H]12 | > 10

system: HL-60; experiment: Cytotoxicity against human HL60 cells after 48 hrs by MTT assay; assay type: functional, cell-based; conditions: HL-60, 48 h

Row | Compound | IC50 [µM]
22 | CC1=C([C@H](C)CC/C=C(/C)C(=O)O)CC[C@@]2(C)[C@@H]3CC[C@H]4C(C)(C)C(=O)CC[C@]4(C)C3=C[C@@H]12 | > 10
23 | C=C1[C@@H]([C@H](C)CC/C=C(/C)C(=O)O)CC[C@@]2(C)[C@@H]3CC[C@H]4C(C)(C)OC(=O)CC[C@]4(C)C3=C[C@@H]12 | > 10
24 | C=C1[C@@H]([C@H](C)CC/C=C(/C)C(=O)O)CC[C@@]2(C)[C@@H]3CC[C@@H](C(C)(C)O)[C@](C)(CCC(=O)OC)C3=C[C@@H]12 | > 10
25 | C=C1[C@@H]([C@H](C)CC/C=C(/C)C(=O)O)CC[C@@]2(C)[C@@H]3CC[C@@H](C(C)(C)C(=O)O)[C@](C)(CC(=O)O)C3=C[C@@H]12 | > 10
26 | C=C(C)[C@@H]1CC[C@@H]2C(=C[C@@]3(OC)C(=C)[C@@H]([C@H](C)CC/C=C(/C)C(=O)O)CC[C@@]23C)[C@@]1(C)CCC(=O)O | > 10
27 | C=C1[C@@H]([C@H](C)CC/C=C(/C)C(=O)O)CC[C@@]2(C)[C@@H]3CC[C@@H](C(=C)C)[C@](C)(CCC(=O)O)C3=C[C@@H]12 | > 10

system: not listed separately; experiment: Cytotoxicity against human C8166 cells by MTT assay; assay type: cell-based; conditions: not given
Outline: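 C8166 cells assessed for cytotoxicity by MTT; CC50 derived. AZT positive control.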

Row | Compound | CC50 [µM]
28 | C=C1[C@@H]([C@H](C)CC/C=C(/C)C(=O)O)CC[C@@]2(C)[C@@H]3CC[C@@H](C(C)(C)O)[C@](C)(CCC(=O)O)C3=C[C@@H]12 | 143
29 | CC1=C([C@H](C)CC/C=C(/C)C(=O)O)CC[C@@]2(C)[C@@H]3CC[C@H]4C(C)(C)C(=O)CC[C@]4(C)C3=C[C@@H]12 | 116
30 | C=C1[C@@H]([C@H](C)CC/C=C(/C)C(=O)O)CC[C@@]2(C)C3=C(C[C@@H]12)[C@@](C)(CC(=O)O)[C@H](C(C)(C)C(=O)O)CC3 | > 200
31 | CO[C@@]12CC[C@H]3C(C)(C)C(=O)CC[C@]3(C)C1=CC1=C(C=O)[C@@H]([C@H](C)CC/C=C(/C)C(=O)O)CC[C@]12C | > 200
32 | C=C1[C@@H]([C@H](C)CC/C=C(/C)C(=O)O)CC[C@@]2(C)[C@@H]3CC[C@@H](C(C)(C)O)[C@](C)(CCC(=O)OC)C3=C[C@@H]12 | 142
33 | C=C1[C@@H]([C@H](C)CC/C=C(/C)C(=O)O)CC[C@@]2(C)[C@@H]3CC[C@@H](C(C)(C)C(=O)O)[C@](C)(CC(=O)O)C3=C[C@@H]12 | > 200
34 | C=C(C)[C@@H]1CC[C@@H]2C(=C[C@@]3(OC)C(=C)[C@@H]([C@H](C)CC/C=C(/C)C(=O)O)CC[C@@]23C)[C@@]1(C)CCC(=O)O | 184
35 | C=C1[C@@H]([C@H](C)CC/C=C(/C)C(=O)O)CC[C@@]2(C)[C@@H]3CC[C@@H](C(=C)C)[C@](C)(CCC(=O)O)C3=C[C@@H]12 | 203
36 | Cc1cn([C@H]2C[C@H](N=[N+]=[N-])[C@@H](CO)O2)c(=O)[nH]c1=O [ZIDOVUDINE] | 4690

system: A549; experiment: Cytotoxicity against human A549 cells after 48 hrs by MTT assay; assay type: functional, cell-based; conditions: A549, 48 h

Row | Compound | IC50 [µM]
37 | CC1=C([C@H](C)CC/C=C(/C)C(=O)O)CC[C@@]2(C)[C@@H]3CC[C@H]4C(C)(C)C(=O)CC[C@]4(C)C3=C[C@@H]12 | > 10
38 | C=C1[C@@H]([C@H](C)CC/C=C(/C)C(=O)O)CC[C@@]2(C)[C@@H]3CC[C@H]4C(C)(C)OC(=O)CC[C@]4(C)C3=C[C@@H]12 | > 10
39 | C=C1[C@@H]([C@H](C)CC/C=C(/C)C(=O)O)CC[C@@]2(C)[C@@H]3CC[C@@H](C(C)(C)O)[C@](C)(CCC(=O)OC)C3=C[C@@H]12 | > 10
40 | C=C1[C@@H]([C@H](C)CC/C=C(/C)C(=O)O)CC[C@@]2(C)[C@@H]3CC[C@@H](C(C)(C)C(=O)O)[C@](C)(CC(=O)O)C3=C[C@@H]12 | > 10
41 | C=C(C)[C@@H]1CC[C@@H]2C(=C[C@@]3(OC)C(=C)[C@@H]([C@H](C)CC/C=C(/C)C(=O)O)CC[C@@]23C)[C@@]1(C)CCC(=O)O | > 10
42 | C=C1[C@@H]([C@H](C)CC/C=C(/C)C(=O)O)CC[C@@]2(C)[C@@H]3CC[C@@H](C(=C)C)[C@](C)(CCC(=O)O)C3=C[C@@H]12 | > 10

system: Human immunodeficiency virus 1; experiment: Antiviral activity against HIV1 assessed as inhibition of cytopathic effect by microtiter syncytium formation infectivity assay; assay type: functional, organism-based; conditions: not given
Outline: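 HIV-1 cytopathic-effect inhibition read as syncytium formation in microtiter format; EC50 derived. AZT positive control.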

Row | Compound | EC50 [µM]
43 | C=C1[C@@H]([C@H](C)CC/C=C(/C)C(=O)O)CC[C@@]2(C)[C@@H]3CC[C@@H](C(C)(C)O)[C@](C)(CCC(=O)O)C3=C[C@@H]12 | 58.7
44 | CC1=C([C@H](C)CC/C=C(/C)C(=O)O)CC[C@@]2(C)[C@@H]3CC[C@H]4C(C)(C)C(=O)CC[C@]4(C)C3=C[C@@H]12 | 62
45 | C=C1[C@@H]([C@H](C)CC/C=C(/C)C(=O)O)CC[C@@]2(C)C3=C(C[C@@H]12)[C@@](C)(CC(=O)O)[C@H](C(C)(C)C(=O)O)CC3 | 120
46 | CO[C@@]12CC[C@H]3C(C)(C)C(=O)CC[C@]3(C)C1=CC1=C(C=O)[C@@H]([C@H](C)CC/C=C(/C)C(=O)O)CC[C@]12C | 116
47 | C=C1[C@@H]([C@H](C)CC/C=C(/C)C(=O)O)CC[C@@]2(C)[C@@H]3CC[C@@H](C(C)(C)O)[C@](C)(CCC(=O)OC)C3=C[C@@H]12 | 81.2
48 | C=C1[C@@H]([C@H](C)CC/C=C(/C)C(=O)O)CC[C@@]2(C)[C@@H]3CC[C@@H](C(C)(C)C(=O)O)[C@](C)(CC(=O)O)C3=C[C@@H]12 | 68.7
49 | C=C(C)[C@@H]1CC[C@@H]2C(=C[C@@]3(OC)C(=C)[C@@H]([C@H](C)CC/C=C(/C)C(=O)O)CC[C@@]23C)[C@@]1(C)CCC(=O)O | 70
50 | C=C1[C@@H]([C@H](C)CC/C=C(/C)C(=O)O)CC[C@@]2(C)[C@@H]3CC[C@@H](C(=C)C)[C@](C)(CCC(=O)O)C3=C[C@@H]12 | 88.2
51 | Cc1cn([C@H]2C[C@H](N=[N+]=[N-])[C@@H](CO)O2)c(=O)[nH]c1=O [ZIDOVUDINE] | 0.02

system: SMMC-7721; experiment: Cytotoxicity against human SMMC7721 cells after 48 hrs by MTT assay; assay type: functional, cell-based; conditions: SMMC-7721, 48 h

Row | Compound | IC50 [µM]
52 | CC1=C([C@H](C)CC/C=C(/C)C(=O)O)CC[C@@]2(C)[C@@H]3CC[C@H]4C(C)(C)C(=O)CC[C@]4(C)C3=C[C@@H]12 | > 10
53 | C=C1[C@@H]([C@H](C)CC/C=C(/C)C(=O)O)CC[C@@]2(C)[C@@H]3CC[C@H]4C(C)(C)OC(=O)CC[C@]4(C)C3=C[C@@H]12 | > 10
54 | C=C1[C@@H]([C@H](C)CC/C=C(/C)C(=O)O)CC[C@@]2(C)[C@@H]3CC[C@@H](C(C)(C)O)[C@](C)(CCC(=O)OC)C3=C[C@@H]12 | > 10
55 | C=C1[C@@H]([C@H](C)CC/C=C(/C)C(=O)O)CC[C@@]2(C)[C@@H]3CC[C@@H](C(C)(C)C(=O)O)[C@](C)(CC(=O)O)C3=C[C@@H]12 | > 10
56 | C=C(C)[C@@H]1CC[C@@H]2C(=C[C@@]3(OC)C(=C)[C@@H]([C@H](C)CC/C=C(/C)C(=O)O)CC[C@@]23C)[C@@]1(C)CCC(=O)O | > 10
57 | C=C1[C@@H]([C@H](C)CC/C=C(/C)C(=O)O)CC[C@@]2(C)[C@@H]3CC[C@@H](C(=C)C)[C@](C)(CCC(=O)O)C3=C[C@@H]12 | > 10
